# Results as given in ChEMBL document CHEMBL4732146, “Nitric oxide-donating and reactive oxygen species-responsive prochelators based on 8-hydroxyquinoline as anticancer agents” (Eur J Med Chem, 2021).
# Active and inactive are the calls of the source. The rule behind the calls is not given here.
# Legend:
# [1] = Stability of compound in pH 5 PBS buffer assessed as parent compound remaining measured after 24 hrs by RP-HPLC analysis; format: physicochemical; conditions: read-out: Stabilty
# Method in brief: (§1)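 Compound (1 µM) stirred at 37 °C either in PBS (pH 5.0, 7.4 or 10.0) containing 5% DMSO or in DMEM with 10% FBS. Aliquots were analysed by RP-HPLC (0.1% TFA water/methanol gradient, 256 nm) for remaining intact compound, up to 24 h.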
# [2] = tested on: PANC-1; test: Cytotoxicity against human PANC-1 cells assessed as reduction in cell viability measured after 48 hrs in presence of CuCl2 by MTT assay; format: functional, cell-based; conditions: PANC-1, 48 h
# Method in brief: (§2)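 Cells seeded 6 × 10⁴ per well, cultured 24 h at 37 °C under 5% CO₂, then exposed to compound for 48 h, with or without 50 µM CuCl₂ or FeCl₃ co-incubation. MTT added for 4 h at 37 °C, formazan dissolved in DMSO, A490 read. IC50 reported as mean (SD), n = 3.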
# [3] = Cytotoxicity against human RWPE2 cells assessed as reduction in cell viability measured after 48 hrs by MTT assay; format: cell-based; conditions: RWPE2, 48 h; method in brief: as §2
# [4] = Prodrug activation in ClO- at 100 uM measured after 1 hr by RP-HPLC analysis
# Method in brief: (§3)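 Compound (100 µM) incubated at 37 °C for 1 h with one of: ROS species (1 mM), NO solution (1 mM), GSH (200 µM), CuCl₂ (10 µM) or FeCl₃ (10 µM). Percent decomposed was determined by RP-HPLC (ODS column, 0.1% TFA water/methanol gradient, 1 mL/min, 256 nm).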
# [5] = Stability of compound in pH 7.4 PBS buffer assessed as parent compound remaining measured after 24 hrs by RP-HPLC analysis; format: physicochemical; conditions: read-out: Stabilty; method in brief: as §1
# [6] = Metal chelating activity assessed as compound-Cu2+ complex stoichiometry ratio of […] after 1 hr by Job's plot analysis
# [7] = Prodrug activation in tBuO at 100 uM measured after 1 hr by RP-HPLC analysis; method in brief: as §3
# [8] = tested on: PANC-1; test: Cytotoxicity against human PANC-1 cells assessed as reduction in cell viability measured after 48 hrs in presence of FeCl3 by MTT assay; format: functional, cell-based; conditions: PANC-1, 48 h; method in brief: as §2
# [9] = tested on: SW1990; test: Induction of apoptosis in human SW1990 cells assessed as increase in cleaved caspase-9 expression at 8 to 12 uM measured after 24 hrs by Western blot analysis; format: functional, cell-based; conditions: dose 8-12 µM
# Method in brief: (§4)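 SW1990 cells seeded 5 × 10⁵ per well and grown 24 h at 37 °C, then treated 24 h. Lysates quantified by BCA, resolved by SDS-PAGE and transferred to nitrocellulose. Blocked in 5% milk, probed overnight at 4 °C for cleaved caspase-3, cleaved caspase-9, Bax and Bcl-2, then HRP secondary 2 h. ECL detection.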
# [10] = Cytotoxicity against human H6C7 cells assessed as reduction in cell viability measured after 48 hrs by MTT assay; format: cell-based; conditions: H6C7, 48 h; method in brief: as §2
# [11] = Metal chelating activity assessed as compound-Cu2+ complex formation by measuring intracellular HO level in human SW1990 cells at 10 uM measured after 1 hr in presence of CuCl2 by HO probe based confocal laser scanning microscopic analysis; format: cell-based
# Method in brief: (§5)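 SW1990 cells at 80% confluence were loaded with 20 µM HO· probe at 37 °C for 30 min and rinsed. They then received 50 µM CuCl₂, followed by 10 µM compound for 1 h. For the scavenger arm, 1 mM tempol was given for 30 min before CuCl₂. CLSM imaging at λex 570 / λem 650 nm gave mean intensity; n = 3.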
# [12] = Metal chelating activity assessed as compound-Cu2+ complex formation by measuring intracellular HO level in human SW1990 cells at 10 uM measured after 1 hr in presence of CuCl2 and HO radical scavenger tempol by HO probe based confocal laser scanning microscopic analysis; format: cell-based; method in brief: as §5
# [13] = tested on: SW1990; test: Induction of apoptosis in human SW1990 cells at 8 to 12 uM measured after 24 hrs by Annexin V-FITC/propidium iodide staining based flow cytometry; format: functional, cell-based; conditions: dose 8-12 µM
# Method in brief: (§6)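 SW1990 cells seeded 5 × 10⁵ per well and grown 24 h, then treated 24 h at 8 or 12 µM. Optional 1 h pretreatment with 20 mM NAC or 50 µM carboxyl-PTIO before 12 µM treatment. Cells stained with annexin V-FITC 15 min and PI 5 min at room temperature in the dark, then analysed by flow cytometry. Mean ± SD, n = 3.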
# [14] = tested on: SW1990; test: Induction of apoptosis in human SW1990 cells assessed as increase in Bax-2 expression at 8 to 12 uM measured after 24 hrs by Western blot analysis; format: functional, cell-based; conditions: dose 8-12 µM; method in brief: as §4
# [15] = Stability of compound in presence of Cu2+ at 100 uM measured after 1 hr by RP-HPLC analysis; format: physicochemical; method in brief: as §3
# [16] = Prodrug activation in peroxynitrite ONOO- assessed as drug decomposition at 100 uM measured after 1 hr by RP-HPLC analysis; method in brief: as §3
# [17] = tested on: SW1990; test: Cytotoxicity against human SW1990 cells assessed as reduction in cell viability measured after 48 hrs in presence of FeCl3 by MTT assay; format: functional, cell-based; conditions: SW1990, 48 h; method in brief: as §2
# [18] = tested on: SW1990; test: Induction of apoptosis in human SW1990 cells at 12 uM measured after 24 hrs in presence of NO scavenger Carboxyl-PTIO by Annexin V-FITC/propidium iodide staining based flow cytometry; format: functional, cell-based; method in brief: as §6
# [19] = Stability of compound in pH 10 PBS buffer assessed as parent compound remaining measured after 24 hrs by RP-HPLC analysis; format: physicochemical; conditions: read-out: Stabilty; method in brief: as §1
# [20] = tested on: SW1990; test: Induction of apoptosis in human SW1990 cells at 12 uM measured after 24 hrs in presence of ROS quencher NAC by Annexin V-FITC/propidium iodide staining based flow cytometry; format: functional, cell-based; method in brief: as §6
# [21] = tested on: SW1990; test: Cell cycle arrest in human SW1990 cells assessed as increase in accumulation at G1-phase at 12 uM measured after 24 hrs by propidium iodide staining based flow cytometry; format: functional
# Method in brief: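 SW1990 cells seeded 5 × 10⁵ per well, grown 24 h, then treated 24 h. Washed in ice-cold PBS, fixed ≥24 h in ice-cold 70% alcohol, RNase A treated, PI-stained 30 min at 4 °C in the dark. DNA content read by flow cytometry to give cycle distribution. Mean ± SD, n = 3.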
# [22] = Prodrug activation in OH at 100 uM measured after 1 hr by RP-HPLC analysis; method in brief: as §3
# [23] = tested on: SW1990; test: Cytotoxicity against human SW1990 cells assessed as reduction in cell viability measured after 48 hrs in presence of 10 to 50 uM Cu2+ by MTT assay; format: functional, cell-based; conditions: dose 10-50 µM
# [24] = Stability of compound in DMEM with 10% fetal bovine serum assessed as parent compound remaining measured after 24 hrs by RP-HPLC analysis; format: cell-free; method in brief: as §1
compound,measurement,setting,value
O=C(NCCCOc1no[n+]([O-])c1S(=O)(=O)c1ccccc1)c1ccc2cccc(OCc3ccc(B(O)O)cc3)c2n1,remaining at 24 h,[1],> 80%
same,IC50,[2],1.69 µM
same,IC50,[3],35.6 µM
same,Drug metabolism,[4],Metabolite_Notdetected
same,remaining at 24 h,[5],> 80%
same,Ratio,[6],0.64
same,Drug metabolism,[7],Metabolite_Notdetected
same,IC50,[8],17.6 µM
same,Activity,[9],Active
same,IC50,[10],> 50 µM
same,Activity,[11],Active
same,Activity,[12],inactive
same,Activity,[13],Active
same,Activity,[14],Active
same,Stabilty,[15],Stable
same,Drug degradation,[16],20.8%
same,IC50,[17],15.4 µM
same,Activity,[18],inactive
same,remaining at 24 h,[19],> 80%
same,Activity,[20],inactive
same,Activity,[21],Active
same,Drug metabolism,[22],Metabolite_Notdetected
same,Activity,[23],Dose-dependent effect
same,Stability,[24],> 80%
